In article PMC9909812 (ACS Omega, 2023):
Where a SMILES comes first, the peptide text is derived from it. [ ]: non-standard residue; d: D form. The star is where a group is joined. X1 = O=C(O)CN1CCN(CC(=O)O)CCN(CC(=O)NCCN2C(=O)CC(*)C2=O)CCN(CC(=O)O)CC1

How the values were obtained:
[1] = tested on: inflamed tissue; assay: Biodistribution of ^68Ga-DOTA-BSA in the turpentine oil inflammation model; assay type: in vivo, mice; conditions: 5–10 MBq, mean ± SD, n = 3
Procedure, shortened: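 Inflammation induced by s.c. injection of 30 μL turpentine oil into the right thigh of female mice (4–5 weeks old). Radiolabelled albumin tracer (5–10 MBq; 130 MBq/μmol) injected. Mice killed under anaesthesia at 30 and 60 min post-injection. Inflamed tissue and organs collected, weighed, gamma-counted, and expressed as %ID/g. n = 3, mean ± SD.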

[2] = Biodistribution of ^68Ga-DOTA-RGD in MGC-803 tumor-bearing mice; assay type: in vivo; conditions: BALB/c nude, mouse, tumor (MGC-803 xenograft), iv, 10 MBq, total radioactivity
Procedure, shortened: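 Female BALB/c nude mice (4–5 weeks, SPF) bearing s.c. right-shoulder xenografts of 5 × 10^6 MGC-803 cells in PBS; cells grown in DMEM/10% FBS, 37 °C, 5% CO2. Injected 10 MBq radiotracer (740 MBq/μmol), killed at 60 and 180 min. Blocking by co-injection of excess unlabelled thiol peptide (50 mg/kg), 180 min. Ten tissues weighed and gamma-counted, expressed as %ID/g; n = 3.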

Molecule	uptake in inflammatory tissues ([1]; 0.5 h after injection) [% ID/g]	uptake in inflammatory tissues ([1]; 1 h after injection) [% ID/g]	tissue uptake at 1 h [2] [%ID/g]	tissue uptake at 3 h [2] [%ID/g]
^68Ga-DOTA-BSA: ^68Ga-labeled DOTA-Mal conjugated to DTT-treated bovine serum albumin (HS-BSA)	4.32 ± 1.10	6.50 ± 0.40	–	–
N=C(N)NCCC[C@@H]1NC(=O)[C@H](CSC2CC(=O)N(CCNC(=O)CN3CCN(CC(=O)O)CCN(CC(=O)O)CCN(CC(=O)O)CC3)C2=O)NC(=O)[C@H](CCCCN)NC(=O)[C@@H](Cc2ccc(O)cc2)NC(=O)[C@H](CC(=O)O)NC(=O)CNC1=O (stereo partly shown) [^68Ga-DOTA-RGD, metal not drawn] (cyclo(RGD[dY]KC(X1)))	–	–	4.31 ± 0.93	8.3 ± 0.92
